In ChEMBL document CHEMBL1158511, “Tricyclic dihydroquinazolinones as novel 5-HT2C selective and orally efficacious anti-obesity agents” (Bioorg Med Chem Lett, 2010):

Tests used:
[1] = biological target: T1, 5-hydroxytryptamine receptor 2B (Homo sapiens, UniProt P41595); experiment: Agonist activity at human recombinant 5HT2B receptor expressed in HEK293E cells by FLIPR assay; format: functional, cell-based
Summary of the method: (§1)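 Calcium mobilization measured by FLIPR in HEK293E cells expressing human 5-HT2A, 5-HT2B or 5-HT2C receptor. Values are means of ≥2 independent 12-point dose-response curves (n ≥4 where SD is given). mCPP is the positive control.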

[2] = biological target: T2, 5-hydroxytryptamine receptor 2A (Homo sapiens, UniProt P28223); experiment: Displacement of [125I]DOI from human recombinant 5HT2A receptor expressed in HEK293E cells; format: cell-based
T2 sequence (P28223 whole entry): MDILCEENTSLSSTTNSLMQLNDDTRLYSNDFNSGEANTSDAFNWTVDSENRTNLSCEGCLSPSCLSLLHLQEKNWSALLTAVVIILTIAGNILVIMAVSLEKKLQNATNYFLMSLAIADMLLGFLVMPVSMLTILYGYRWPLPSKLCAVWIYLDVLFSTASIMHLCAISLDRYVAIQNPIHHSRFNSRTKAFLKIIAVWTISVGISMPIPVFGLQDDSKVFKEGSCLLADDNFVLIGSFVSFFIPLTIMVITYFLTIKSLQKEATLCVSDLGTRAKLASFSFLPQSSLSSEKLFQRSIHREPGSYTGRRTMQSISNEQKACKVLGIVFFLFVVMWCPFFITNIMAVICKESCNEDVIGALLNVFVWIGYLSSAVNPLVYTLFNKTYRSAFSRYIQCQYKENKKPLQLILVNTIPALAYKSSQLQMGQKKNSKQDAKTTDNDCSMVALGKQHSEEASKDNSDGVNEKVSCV
Summary of the method: (§2)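 Radioligand binding with [125I]DOI at the human 5-HT2C or 5-HT2A receptor. Ki is the mean of ≥2 independent 12-point dose-response curves (n ≥4 where SD is given).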

[3] = biological target: T2, 5-hydroxytryptamine receptor 2A; experiment: Agonist activity at human recombinant 5HT2A receptor expressed in HEK293E cells by FLIPR assay; format: functional, cell-based; summary of the method: as §1
[4] = Half life in Sprague-Dawley rat at 1 mg/kg, iv; format: ADME, organism-based; parameters: dose 1 mg/kg, route intravenous; details: in vivo
Summary of the method: (§3)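 Male Sprague–Dawley rats were dosed at 1 mpk iv and po. Values are means of 3 animals per route.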

[5] = Half life in Sprague-Dawley rat at 1 mg/kg, po; format: ADME, organism-based; parameters: dose 1 mg/kg, route oral; details: in vivo; summary of the method: as §3
[6] = Clearance in Sprague-Dawley rat at 1 mg/kg, iv; format: ADME, organism-based; parameters: dose 1 mg/kg, route intravenous; details: in vivo; summary of the method: as §3
[7] = Volume of distribution at steady state in Sprague-Dawley rat at 1 mg/kg, iv; format: ADME, organism-based; parameters: dose 1 mg/kg, route intravenous; details: in vivo, read-out: Vdss; summary of the method: as §3
[8] = Tmax in Sprague-Dawley rat at 1 mg/kg, po; format: ADME, organism-based; parameters: dose 1 mg/kg, route oral; details: in vivo
Summary of the method: (§4)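 Male Sprague–Dawley rats were dosed po only at 1 or 10 mpk. Values are means of 2 animals. AUC was collected over 4 h. Plasma and total brain levels were taken at 4 h post dose.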

[9] = Cmax in Sprague-Dawley rat at 1 mg/kg, po; format: ADME, organism-based; parameters: dose 1 mg/kg, route oral; details: in vivo; summary of the method: as §4
[10] = AUC (0 to infinity) in Sprague-Dawley rat at 1 mg/kg, iv; format: ADME, organism-based; parameters: time infinity, dose 1 mg/kg, route intravenous; details: plasma; summary of the method: as §3
[11] = AUC (0 to infinity) in Sprague-Dawley rat at 1 mg/kg, po; format: ADME, organism-based; parameters: time infinity, dose 1 mg/kg, route oral; details: plasma; summary of the method: as §3
[12] = Oral bioavailability in Sprague-Dawley rat at 1 mg/kg; format: ADME, organism-based; details: in vivo; summary of the method: as §3
[13] = Tmax in Sprague-Dawley rat at 10 mg/kg, po; format: ADME, organism-based; parameters: dose 10 mg/kg, route oral; details: in vivo; summary of the method: as §4
[14] = Cmax in Sprague-Dawley rat at 10 mg/kg, po; format: ADME, organism-based; parameters: dose 10 mg/kg, route oral; details: in vivo; summary of the method: as §4
[15] = AUC in Sprague-Dawley rat at 1 mg/kg, po after 4 hrs; format: ADME, organism-based; parameters: time < 4 hr, dose 1 mg/kg, route oral; details: plasma; summary of the method: as §4
[16] = AUC in Sprague-Dawley rat at 10 mg/kg, po after 4 hrs; format: ADME, organism-based; parameters: time < 4 hr, dose 10 mg/kg, route oral; details: plasma; summary of the method: as §4
[17] = Plasma concentration in Sprague-Dawley rat at 1 mg/kg, po after 4 hrs; format: ADME, organism-based; parameters: dose 1 mg/kg, route oral; summary of the method: as §4
[18] = Plasma concentration in Sprague-Dawley rat at 10 mg/kg, po after 4 hrs; format: ADME, organism-based; parameters: dose 10 mg/kg, route oral; summary of the method: as §4
[19] = test system: Brain; experiment: Drug level in Sprague-Dawley rat brain at 1 mg/kg, po after 4 hrs; format: ADME, organism-based; parameters: dose 1 mg/kg, route oral; details: in vivo; summary of the method: as §4
[20] = test system: Brain; experiment: Drug level in Sprague-Dawley rat brain at 10 mg/kg, po after 4 hrs; format: ADME, organism-based; parameters: dose 10 mg/kg, route oral; details: in vivo; summary of the method: as §4
[21] = test system: Rattus norvegicus; experiment: Antiobesity activity in Sprague-Dawley rat assessed as reduction of food intake at 10 mg/kg, po after 20 hrs; format: functional; parameters: scale not given: the % may be the effect or the level left
[22] = test system: Rattus norvegicus; experiment: Antiobesity activity in Sprague-Dawley rat assessed as reduction of body weight at 30 mg/kg, po after 4 days; format: functional; parameters: scale not given: the % may be the effect or the level left
Summary of the method: (§5)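 Male Sprague–Dawley rats, about 240 g (n = 8), were dosed orally once daily for 4 days with compound or vehicle (14% propylene glycol, 1% tween, 85% water, v/v/v). Body weight, food and water intake were measured daily and compared with vehicle.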

[23] = test system: Rattus norvegicus; experiment: Antiobesity activity in Sprague-Dawley rat assessed as reduction of caloric intake at 30 mg/kg, po after 4 days; format: functional; parameters: scale not given: the % may be the effect or the level left; summary of the method: as §5
[24] = species: Rattus norvegicus; experiment: Toxicity in Sprague-Dawley rat; format: organism-based; details: in vivo
[25] = biological target: Cytochrome P450 2C19 (Homo sapiens, UniProt P33261); experiment: Inhibition of CYP2C19; format: ADME
Chain of Cytochrome P450 2C19 (P33261 whole entry): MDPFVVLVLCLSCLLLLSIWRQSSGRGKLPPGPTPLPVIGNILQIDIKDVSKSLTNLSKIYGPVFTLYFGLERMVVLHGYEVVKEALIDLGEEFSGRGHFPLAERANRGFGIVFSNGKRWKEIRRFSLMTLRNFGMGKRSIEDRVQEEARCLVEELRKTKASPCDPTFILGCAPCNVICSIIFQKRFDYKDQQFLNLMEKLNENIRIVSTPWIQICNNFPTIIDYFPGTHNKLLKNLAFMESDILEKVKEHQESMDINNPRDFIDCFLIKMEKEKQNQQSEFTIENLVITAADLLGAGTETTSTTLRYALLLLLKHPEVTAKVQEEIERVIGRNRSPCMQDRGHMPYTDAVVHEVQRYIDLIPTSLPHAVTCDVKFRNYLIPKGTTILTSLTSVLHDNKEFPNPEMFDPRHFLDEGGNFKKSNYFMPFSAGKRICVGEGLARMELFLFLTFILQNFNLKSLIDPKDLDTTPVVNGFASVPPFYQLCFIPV

[26] = biological target: Cytochrome P450 2D6 (Homo sapiens, UniProt P10635); experiment: Inhibition of CYP2D6; format: ADME
Chain of Cytochrome P450 2D6 (P10635 whole entry): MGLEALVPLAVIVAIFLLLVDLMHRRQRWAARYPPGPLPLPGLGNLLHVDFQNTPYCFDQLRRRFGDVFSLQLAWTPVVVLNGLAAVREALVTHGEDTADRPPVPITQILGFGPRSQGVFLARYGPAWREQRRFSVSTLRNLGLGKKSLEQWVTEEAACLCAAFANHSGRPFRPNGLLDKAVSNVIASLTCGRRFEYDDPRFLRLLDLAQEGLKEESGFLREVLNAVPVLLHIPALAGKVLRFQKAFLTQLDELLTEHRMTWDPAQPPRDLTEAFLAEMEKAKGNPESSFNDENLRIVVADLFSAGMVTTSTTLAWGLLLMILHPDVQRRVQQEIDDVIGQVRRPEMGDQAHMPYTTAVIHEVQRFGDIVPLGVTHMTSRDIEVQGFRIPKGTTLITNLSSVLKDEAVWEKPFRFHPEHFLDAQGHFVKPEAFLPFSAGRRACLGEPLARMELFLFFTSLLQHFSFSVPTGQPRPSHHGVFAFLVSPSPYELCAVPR

[27] = biological target: Cytochrome P450 3A4 (Homo sapiens, UniProt P08684); experiment: Inhibition of CYP3A4; format: ADME
[28] = biological target: T3, CYP1A2 (Homo sapiens, UniProt P05177); experiment: Inhibition of CYP1A2 at 10 uM; format: ADME
T3 sequence (P05177 whole entry): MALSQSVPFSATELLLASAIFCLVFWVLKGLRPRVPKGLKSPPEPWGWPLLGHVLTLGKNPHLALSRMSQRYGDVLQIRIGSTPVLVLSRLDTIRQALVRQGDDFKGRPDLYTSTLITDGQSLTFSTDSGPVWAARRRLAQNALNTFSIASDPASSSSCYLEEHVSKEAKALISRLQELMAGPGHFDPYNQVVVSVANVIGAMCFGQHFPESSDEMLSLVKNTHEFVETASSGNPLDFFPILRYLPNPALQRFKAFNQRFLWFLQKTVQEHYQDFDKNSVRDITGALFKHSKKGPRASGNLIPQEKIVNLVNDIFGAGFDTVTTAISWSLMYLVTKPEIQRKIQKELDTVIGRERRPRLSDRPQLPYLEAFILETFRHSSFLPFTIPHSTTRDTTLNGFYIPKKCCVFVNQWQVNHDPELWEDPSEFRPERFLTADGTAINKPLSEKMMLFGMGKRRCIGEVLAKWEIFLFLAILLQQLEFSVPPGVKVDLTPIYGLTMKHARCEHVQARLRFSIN

[29] = biological target: CYP2C9 (Homo sapiens, UniProt P11712); experiment: Inhibition of CYP2C9 at 10 uM; format: ADME
Chain of CYP2C9 (P11712 whole entry): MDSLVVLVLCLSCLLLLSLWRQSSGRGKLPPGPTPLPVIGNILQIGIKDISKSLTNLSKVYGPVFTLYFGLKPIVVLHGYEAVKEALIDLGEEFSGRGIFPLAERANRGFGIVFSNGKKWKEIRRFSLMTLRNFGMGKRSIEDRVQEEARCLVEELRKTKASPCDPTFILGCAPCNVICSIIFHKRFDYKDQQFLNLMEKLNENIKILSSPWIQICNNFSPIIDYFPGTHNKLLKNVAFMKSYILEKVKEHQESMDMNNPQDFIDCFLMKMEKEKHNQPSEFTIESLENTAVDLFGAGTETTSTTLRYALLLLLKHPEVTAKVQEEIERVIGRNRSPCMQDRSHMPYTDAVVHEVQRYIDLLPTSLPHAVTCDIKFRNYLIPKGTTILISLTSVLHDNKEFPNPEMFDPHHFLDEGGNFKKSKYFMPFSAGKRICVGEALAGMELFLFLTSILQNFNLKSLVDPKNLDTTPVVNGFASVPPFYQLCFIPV

[30] = biological target: CYP2C19 (Homo sapiens, UniProt P33261); experiment: Inhibition of CYP2C19 at 10 uM; format: ADME
Chain of CYP2C19 (P33261 whole entry): as the sequence (P33261 whole entry) above

[31] = biological target: CYP2D6 (Homo sapiens, UniProt P10635); experiment: Inhibition of CYP2D6 at 10 uM; format: ADME
Chain of CYP2D6 (P10635 whole entry): as the sequence (P10635 whole entry) above

[32] = biological target: CYP3A4 (Homo sapiens, UniProt P08684); experiment: Inhibition of CYP3A4 at 10 uM; format: ADME
[33] = biological target: hERG (Homo sapiens, UniProt Q12809); experiment: Inhibition of human ERG at 10 uM by patch clamp method
Chain of hERG (Q12809 whole entry): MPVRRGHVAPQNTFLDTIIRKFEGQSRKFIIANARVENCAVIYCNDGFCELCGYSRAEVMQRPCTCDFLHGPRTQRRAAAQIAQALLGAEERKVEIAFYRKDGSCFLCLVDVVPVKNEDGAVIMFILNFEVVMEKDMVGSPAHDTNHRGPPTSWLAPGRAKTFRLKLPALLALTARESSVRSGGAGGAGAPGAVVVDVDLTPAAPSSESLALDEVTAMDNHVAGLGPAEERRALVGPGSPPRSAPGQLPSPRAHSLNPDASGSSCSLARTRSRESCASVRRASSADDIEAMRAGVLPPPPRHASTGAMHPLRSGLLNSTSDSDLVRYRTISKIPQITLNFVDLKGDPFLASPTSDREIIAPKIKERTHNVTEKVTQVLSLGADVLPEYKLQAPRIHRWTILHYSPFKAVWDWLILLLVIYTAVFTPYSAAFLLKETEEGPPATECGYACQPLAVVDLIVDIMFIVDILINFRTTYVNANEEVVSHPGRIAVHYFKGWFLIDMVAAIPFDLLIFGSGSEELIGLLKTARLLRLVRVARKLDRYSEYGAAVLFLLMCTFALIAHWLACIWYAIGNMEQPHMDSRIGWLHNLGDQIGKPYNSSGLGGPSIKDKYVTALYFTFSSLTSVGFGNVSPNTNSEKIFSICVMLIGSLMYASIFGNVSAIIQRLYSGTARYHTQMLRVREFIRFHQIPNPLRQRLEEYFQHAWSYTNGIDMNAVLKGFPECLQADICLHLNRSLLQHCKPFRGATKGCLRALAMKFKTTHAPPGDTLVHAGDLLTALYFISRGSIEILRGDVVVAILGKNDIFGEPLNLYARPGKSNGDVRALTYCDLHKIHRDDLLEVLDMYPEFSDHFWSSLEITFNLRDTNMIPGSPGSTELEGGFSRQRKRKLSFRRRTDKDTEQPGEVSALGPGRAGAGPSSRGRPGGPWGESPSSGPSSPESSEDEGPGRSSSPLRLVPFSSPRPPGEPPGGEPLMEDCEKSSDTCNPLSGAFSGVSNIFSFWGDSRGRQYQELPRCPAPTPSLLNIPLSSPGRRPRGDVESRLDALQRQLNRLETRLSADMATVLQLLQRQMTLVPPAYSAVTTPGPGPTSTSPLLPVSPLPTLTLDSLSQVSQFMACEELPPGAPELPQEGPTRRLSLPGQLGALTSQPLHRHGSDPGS

[34] = biological target: T4, Cytochrome P450 1A2 (Homo sapiens, UniProt P05177); experiment: Inhibition of CYP1A2; format: ADME
T4 sequence (P05177 whole entry): T3 sequence (P05177 whole entry)

[35] = biological target: Cytochrome P450 2C9 (Homo sapiens, UniProt P11712); experiment: Inhibition of CYP2C9; format: ADME
Chain of Cytochrome P450 2C9 (P11712 whole entry): as the sequence (P11712 whole entry) above

[36] = biological target: T5, 5-hydroxytryptamine receptor 2C (Homo sapiens, UniProt P28335); experiment: Displacement of [125I]DOI from human recombinant 5HT2C receptor expressed in HEK293E cells; format: cell-based; summary of the method: as §2
T5 sequence (P28335 whole entry): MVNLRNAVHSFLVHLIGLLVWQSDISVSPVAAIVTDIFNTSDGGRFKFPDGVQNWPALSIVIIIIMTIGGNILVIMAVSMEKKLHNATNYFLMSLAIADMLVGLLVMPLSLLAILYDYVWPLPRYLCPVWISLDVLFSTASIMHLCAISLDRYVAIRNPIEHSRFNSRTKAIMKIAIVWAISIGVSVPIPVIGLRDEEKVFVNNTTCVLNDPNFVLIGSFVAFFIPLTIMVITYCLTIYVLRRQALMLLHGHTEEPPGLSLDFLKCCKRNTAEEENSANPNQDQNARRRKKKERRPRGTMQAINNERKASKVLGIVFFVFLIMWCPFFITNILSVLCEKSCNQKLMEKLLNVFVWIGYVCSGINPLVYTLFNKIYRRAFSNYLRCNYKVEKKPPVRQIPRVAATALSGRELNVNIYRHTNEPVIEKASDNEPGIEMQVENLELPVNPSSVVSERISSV

[37] = biological target: T5, 5-hydroxytryptamine receptor 2C; experiment: Agonist activity at human recombinant 5HT2C receptor expressed in HEK293E cells by FLIPR assay; format: functional, cell-based; summary of the method: as §1
[38] = biological target: T1, 5-hydroxytryptamine receptor 2B; experiment: Displacement of [3H]LSD from human recombinant 5HT2B receptor expressed in HEK293E cells

T1 sequence (P41595 whole entry): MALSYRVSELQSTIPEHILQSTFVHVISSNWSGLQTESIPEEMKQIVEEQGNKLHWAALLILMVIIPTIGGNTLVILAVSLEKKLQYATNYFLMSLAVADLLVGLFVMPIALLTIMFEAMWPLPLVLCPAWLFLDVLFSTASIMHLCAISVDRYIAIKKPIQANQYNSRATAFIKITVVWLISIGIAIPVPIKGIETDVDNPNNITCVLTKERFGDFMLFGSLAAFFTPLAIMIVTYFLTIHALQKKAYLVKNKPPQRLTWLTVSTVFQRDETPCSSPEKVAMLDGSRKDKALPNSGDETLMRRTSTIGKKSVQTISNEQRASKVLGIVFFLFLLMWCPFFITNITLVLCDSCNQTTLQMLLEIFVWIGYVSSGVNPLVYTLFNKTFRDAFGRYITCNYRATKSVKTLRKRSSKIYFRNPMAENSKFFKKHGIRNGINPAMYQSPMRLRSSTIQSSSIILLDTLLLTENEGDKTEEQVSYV

SMILES: Cc1cccc2c1C(=O)NC1CNCCN21 (single isomer, unassigned; (+))
- EC50 [1]: > 10000 nM
- Ki [2]: 229 nM
- EC50 [3]: > 10000 nM
- half-life [4]: 54 min
- half-life [5]: 150 min
- clearance [6]: 27 mL/min/kg
- Vd [7]: 1.3 L/kg
- Tmax [8]: 60 min
- Cmax [9]: 293 nM
- AUC(0-inf) [10]: 2.34 µM·h
- AUC(0-inf) [11]: 1.15 µM·h
- bioavailability [12]: 49%
- Tmax [13]: 30 min
- Cmax [14]: 5380 nM
- AUC at 4 h [15]: 1.04 µM·h
- AUC at 4 h [16]: 1.24 µM·h
- concentration at 4 h [17]: 219 nM
- concentration at 4 h [18]: 2120 nM
- Drug uptake [19]: 326 nmol/kg
- Drug uptake [20]: 3010 nmol/kg
- Activity [21]: 22%
- Activity [22]: 4.1%
- Activity [23]: 16%
- Activity [24]: Non-toxic
- IC50 [25]: > 40000 nM
- IC50 [26]: > 40000 nM
- IC50 [27]: > 40000 nM
- inhibition at 10 µM [28]: > 50%
- inhibition at 10 µM [29]: > 50%
- inhibition at 10 µM [30]: > 50%
- inhibition at 10 µM [31]: > 50%
- inhibition at 10 µM [32]: > 50%
- inhibition at 10 µM [33]: 37%
- IC50 [34]: > 40000 nM
- IC50 [35]: > 40000 nM
- Ki [36]: 89 nM
- EC50 [37]: 45 nM
- Ki [38]: 8.6 nM
